From ChEMBL document CHEMBL4364329, “Prodrug Activation by a Viral Protease: Evaluating Combretastatin Peptide Hybrids To Selectively Target Infected Cells” (ACS Med Chem Lett, 2019)
Active and inactive are the calls of the source. The calls are words filed in the database; no cut-off is given here. Non-standard residues stand in square brackets, D forms with d. Residues, ends and D or L forms follow the SMILES beside them. ξ: configuration not given here. *: point of attachment. X1 = COc1ccc(/C=C\c2cc(OC)c(OC)c(OC)c2)cc1N*; 2Abz = Nc1ccccc1C(=O)O; ξNle = CCCCC(N)C(=O)O; Bz = O=C(c1ccccc1)*

Columns and labels:
HeLa = test: Cytotoxicity against human HeLa cells harboring Dengue virus serotype 2 NS2B-NS3 protease assessed as reduction in cell viability after 72 hrs by cell titer blue assay; assay type: functional, cell-based
In short: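 DENV2 protease-expressing HeLa cells (DENV2proHeLa) were incubated with compound for 72 h. CC50 was determined from triplicate wells.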

Tubulin (Sus scrofa) = Tubulin (Sus scrofa) (UniProt P02554+P02550); test: Inhibition of porcine tubulin polymerization at 10 uM preincubated at 37 degC for 30 mins followed by chilling to 0 degC and subsequent addition of GTP by microtiter plate based absorbance detection assay relative to control; assay type: protein assay
[1] = molecular target: Genome polyprotein (dengue virus type 2) (UniProt P29990); test: Inhibition of Dengue virus serotype 2 NS2B-NS3 protease expressed in Escherichia coli BL21 lambda (DE3) cells at 250 uM preincubated with enzyme for 15 mins followed by 2-Abz-Nle-Lys-Arg-Arg-Ser-(3-NO2)-Tyr-NH2 FRET substrate addition measured for 15 mins by fluorescence analysis
[2] = system: CCCCC(NC(=O)c1ccccc1N)C(=O)N[C@@H](CCCCN)C(=O)N[C@@H](CCCNC(=N)N)C(=O)N[C@@H](CCCNC(=N)N)C(=O)N[C@@H](CO)C(=O)N[C@@H](Cc1ccc(O)cc1)C(N)=O; test: (§1) Substrate activity at Dengue virus serotype 2 NS2B-NS3 protease expressed in Escherichia coli BL21 lambda (DE3) cells assessed as Km for compound hydrolysis in TRIS buffer at pH 9 incubated for 10 mins at room temperature by Lineweaver-Burk plot analysis; assay type: ADME, dengue virus type 2
In short: (§2)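 Recombinant DENV NS2B-NS3 protease at 1 μM incubated with substrate from 100 μM up to 1 mM in pH 9 buffer for 10 min at room temperature. Triplicate wells. Km, vmax and kcat were derived from a Lineweaver–Burk plot.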

[3] = system: COc1ccc(/C=C\c2cc(OC)c(OC)c(OC)c2)cc1NC(=O)CNC(=O)CNC(=O)[C@H](CCCNC(=N)N)NC(=O)[C@H](CCCNC(=N)N)NC(=O)c1ccccc1; test: as §1; assay type: ADME, dengue virus type 2; in short: as §2
[4] = system: COc1ccc(/C=C\c2cc(OC)c(OC)c(OC)c2)cc1NC(=O)CNC(=O)[C@H](CCCNC(=N)N)NC(=O)[C@H](CCCCN)NC(=O)c1ccccc1; test: as §1; assay type: ADME, dengue virus type 2; in short: as §2
[5] = system: COc1ccc(/C=C\c2cc(OC)c(OC)c(OC)c2)cc1NC(=O)CNC(=O)[C@H](CCCNC(=N)N)NC(=O)[C@H](CCCNC(=N)N)NC(=O)c1ccccc1; test: as §1; assay type: ADME, dengue virus type 2; in short: as §2
[6] = system: COc1ccc(/C=C\c2cc(OC)c(OC)c(OC)c2)cc1NC(=O)[C@H](C)NC(=O)[C@H](CCCNC(=N)N)NC(=O)[C@H](CCCNC(=N)N)NC(=O)c1ccccc1; test: as §1; assay type: ADME, dengue virus type 2; in short: as §2

Sequence of Tubulin (Sus scrofa) (P02550 whole entry, looked up): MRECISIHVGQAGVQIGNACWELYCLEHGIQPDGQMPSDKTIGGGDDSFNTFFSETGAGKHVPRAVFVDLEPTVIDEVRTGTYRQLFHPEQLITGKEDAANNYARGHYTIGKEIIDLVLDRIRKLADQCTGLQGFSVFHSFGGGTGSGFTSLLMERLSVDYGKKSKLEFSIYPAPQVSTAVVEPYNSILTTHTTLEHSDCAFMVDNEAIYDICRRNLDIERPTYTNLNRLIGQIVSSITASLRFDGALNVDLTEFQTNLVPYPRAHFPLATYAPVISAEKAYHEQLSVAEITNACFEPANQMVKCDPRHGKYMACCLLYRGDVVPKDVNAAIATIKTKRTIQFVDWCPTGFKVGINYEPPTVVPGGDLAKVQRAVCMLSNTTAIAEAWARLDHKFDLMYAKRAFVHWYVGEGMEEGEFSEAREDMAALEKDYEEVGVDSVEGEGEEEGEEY
Sequence of Tubulin (Sus scrofa) (P02554 whole entry, looked up): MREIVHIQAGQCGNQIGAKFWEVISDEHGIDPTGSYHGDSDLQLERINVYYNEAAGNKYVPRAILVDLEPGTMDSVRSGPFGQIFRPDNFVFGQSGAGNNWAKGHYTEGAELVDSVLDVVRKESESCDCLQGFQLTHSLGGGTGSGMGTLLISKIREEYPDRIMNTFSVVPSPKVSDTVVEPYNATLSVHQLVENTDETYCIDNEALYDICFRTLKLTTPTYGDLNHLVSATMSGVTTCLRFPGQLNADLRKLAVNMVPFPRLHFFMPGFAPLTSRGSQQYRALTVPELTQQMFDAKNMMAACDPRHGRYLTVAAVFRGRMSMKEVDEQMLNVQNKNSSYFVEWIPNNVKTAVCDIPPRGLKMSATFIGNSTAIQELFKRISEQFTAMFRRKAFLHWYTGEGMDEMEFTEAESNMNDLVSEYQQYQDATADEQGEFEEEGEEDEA

Compound | Activity (HeLa) | inhibition (Tubulin (Sus scrofa)) | other results
COc1ccc(/C=C\c2cc(OC)c(OC)c(OC)c2)cc1N | Toxic | 33.1% | 
COc1ccc(/C=C\c2cc(OC)c(OC)c(OC)c2)cc1NC(=O)CCNC(=O)[C@H](CCCNC(=N)N)NC(=O)[C@H](CCCNC(=N)N)NC(=O)c1ccccc1 | Toxic | 3.4% | 
COc1ccc(/C=C\c2cc(OC)c(OC)c(OC)c2)cc1NC(=O)CN |  | 61% | 
COc1ccc(/C=C\c2cc(OC)c(OC)c(OC)c2)cc1NC(=O)CNC(=O)[C@H](CCCNC(=N)N)NC(=O)[C@H](CCCCN)NC(=O)c1ccccc1 | Toxic | -5.7% | 
COc1ccc(/C=C\c2cc(OC)c(OC)c(OC)c2)cc1NC(=O)CNC(=O)[C@H](CCCNC(=N)N)NC(=O)[C@H](CCCNC(=N)N)NC(=O)c1ccccc1 | Toxic | 26% | 
COc1ccc(/C=C\c2cc(OC)c(OC)c(OC)c2)cc1NC(=O)[C@H](C)N |  | 40.5% | 
COc1ccc(/C=C\c2cc(OC)c(OC)c(OC)c2)cc1NC(=O)[C@H](C)NC(=O)[C@H](CCCNC(=N)N)NC(=O)[C@H](CCCCN)NC(=O)c1ccccc1 |  | -4.9% | 
COc1ccc(/C=C\c2cc(OC)c(OC)c(OC)c2)cc1NC(=O)[C@H](C)NC(=O)[C@H](CCCNC(=N)N)NC(=O)[C@H](CCCNC(=N)N)NC(=O)c1ccccc1 | Toxic | 3.4% | 
COc1ccc(/C=C\c2cc(OC)c(OC)c(OC)c2)cc1NC(=O)[C@H](CO)NC(=O)[C@H](CCCNC(=N)N)NC(=O)[C@H](CCCCN)NC(=O)c1ccccc1 |  | -4.2% | 
COc1ccc(/C=C\c2cc(OC)c(OC)c(OC)c2)cc1NC(=O)[C@H](CO)NC(=O)[C@H](CCCNC(=N)N)NC(=O)[C@H](CCCNC(=N)N)NC(=O)c1ccccc1 | Toxic | 1.9% | 
COc1ccc(/C=C\c2cc(OC)c(OC)c(OC)c2)cc1O | Toxic | 60.3% | 
N=C(N)NCCC[C@H](NC(=O)[C@H](CCCNC(=N)N)NC(=O)c1ccccc1)C(=O)O (Bz-Arg-Arg-OH) |  |  | inhibition [1]: 35%
N=C(N)NCCC[C@H](NC(=O)[C@H](CCCCN)NC(=O)c1ccccc1)C(=O)O (Bz-Lys-Arg-OH) |  |  | inhibition [1]: 12.2%
COc1ccc(/C=C\c2cc(OC)c(OC)c(OC)c2)cc1NC(=O)CNC(=O)CNC(=O)[C@H](CCCNC(=N)N)NC(=O)[C@H](CCCNC(=N)N)NC(=O)c1ccccc1 (Bz-RRGG-X1) | Toxic | 13.4% | 
CCCCC(NC(=O)c1ccccc1N)C(=O)N[C@@H](CCCCN)C(=O)N[C@@H](CCCNC(=N)N)C(=O)N[C@@H](CCCNC(=N)N)C(=O)N[C@@H](CO)C(=O)N[C@@H](Cc1ccc(O)cc1)C(N)=O (stereo partly drawn) (H-[2Abz][ξNle]KRRSY-NH2) |  | inactive | 
Genome polyprotein (Dengue virus 2 Thailand/16681/84) |  |  | Km [2]: 182 µM; Vmax [2]: 10.1 µM/min; kcat [2]: 0.168 s⁻¹; Km [3]: 144 µM; Vmax [3]: 4.69 µM/min; kcat [3]: 0.0782 s⁻¹; Km [4]: 173 µM; Vmax [4]: 2.14 µM/min; kcat [4]: 0.0357 s⁻¹; Km [5]: 225 µM; Vmax [5]: 6.18 µM/min; kcat [5]: 0.103 s⁻¹; Km [6]: 949 µM; Vmax [6]: 17 µM/min; kcat [6]: 0.284 s⁻¹
